The nature of this test: Cytotoxicity against human EC109 cells at 50 ug/ml after 48 hrs by MTT assay. It is filed as functional. The following applies: ECa-109, 48 h. In outline:
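EC109 cells grown in RPMI-1640 with 10% fetal calf serum, penicillin and streptomycin at 37 °C in 5% CO2. Seeded at 7000 cells/well; compound diluted in medium added next day for 48 h. MTT (0.5 mg/mL in PBS) then added for a further 4 h, formazan dissolved in DMSO, absorbance read at 570 nm.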
(Formazan colour is commonly taken as a measure of viable cells.)

As usually defined, the inhibition is the drop in the measured response relative to a control, in per cent.

Take `C[C@]12C[C@@H](O)[C@H]3[C@@H]([C@H](O)C=C4C[C@@H](O)CC[C@@]43C)[C@@H]1CC[C@@H]2C(=O)/C=C/c1cccc(Cl)c1`: the inhibition at 50 µg/mL was 76.4%.

The compound `C[C@]12C[C@@H](O)[C@H]3[C@@H]([C@H](O)C=C4C[C@@H](O)CC[C@@]43C)[C@@H]1CC[C@@H]2C(=O)/C=C/c1cccc([N+](=O)[O-])c1` gave an inhibition at 50 µg/mL of 72.4%. `C[C@]12C[C@@H](O)[C@H]3[C@@H]([C@H](O)C=C4C[C@@H](O)CC[C@@]43C)[C@@H]1CC[C@@H]2C(=O)/C=C/c1ccccc1` registered an inhibition at 50 µg/mL of 59.8%. With `C[C@]12C[C@@H](O)[C@H]3[C@@H]([C@H](O)C=C4C[C@@H](O)CC[C@@]43C)[C@@H]1CC[C@@H]2C(=O)/C=C/c1ccc(O)cc1` the figure was 45.7%; with `CC(=O)[C@H]1CC[C@H]2[C@H]3[C@H]([C@H](O)C[C@]12C)[C@@]1(C)CC[C@H](O)CC1=C[C@H]3O`, 21.7%. With `COc1ccccc1/C=C/C(=O)[C@H]1CC[C@H]2[C@H]3[C@H]([C@H](O)C[C@]12C)[C@@]1(C)CC[C@H](O)CC1=C[C@H]3O` the figure was 47.4%; with `C=C1C(=O)[C@]23[C@H](O)[C@H]1CC[C@H]2[C@@]12CO[C@]3(O)[C@@H](O)[C@@H]1C(C)(C)CC[C@@H]2O` [ORIDONIN], 94.7%; with `CN(C)c1ccc(/C=C/C(=O)[C@H]2CC[C@H]3[C@H]4[C@H]([C@H](O)C[C@]23C)[C@@]2(C)CC[C@H](O)CC2=C[C@H]4O)cc1`, 39%. On to `C[C@]12C[C@@H](O)[C@H]3[C@@H]([C@H](O)C=C4C[C@@H](O)CC[C@@]43C)[C@@H]1CC[C@@H]2C(=O)/C=C/c1ccc(N)cc1`, for which the inhibition at 50 µg/mL turned out to be 50.2%. With `C[C@]12C[C@@H](O)[C@H]3[C@@H]([C@H](O)C=C4C[C@@H](O)CC[C@@]43C)[C@@H]1CC[C@@H]2C(=O)/C=C/c1ccc(F)cc1` the figure was 76.8%; with `C[C@]12C[C@@H](O)[C@H]3[C@@H]([C@H](O)C=C4C[C@@H](O)CC[C@@]43C)[C@@H]1CC[C@@H]2C(=O)/C=C/c1ccc(Cl)cc1`, 80.2%. With `CC(=O)[C@H]1CC[C@H]2[C@@H]3CC=C4C[C@@H](O)CC[C@]4(C)[C@H]3CC[C@]12C` [PREGNENOLONE] the figure was 13.6%; with `COc1ccc(/C=C/C(=O)[C@H]2CC[C@H]3[C@H]4[C@H]([C@H](O)C[C@]23C)[C@@]2(C)CC[C@H](O)CC2=C[C@H]4O)cc1`, 55.3%. With `COc1cc(OC)c(/C=C/C(=O)[C@H]2CC[C@H]3[C@H]4[C@H]([C@H](O)C[C@]23C)[C@@]2(C)CC[C@H](O)CC2=C[C@H]4O)c(OC)c1` the figure was 35.3%.

Values taken from ChEMBL document CHEMBL1154667, “Synthesis of 3beta, 7alpha, 11alpha-trihydroxy-pregn-21-benzylidene-5-en-20-one derivatives and their cytotoxic activities” (2009).
